According to ChEMBL document CHEMBL2331160, “Trimeric hemibastadin congener from the marine sponge Ianthella basta” (J Nat Prod, 2013):
Calls of active or inactive are those of the source. The rule behind the calls is not given here.

How the values were obtained:
Focal adhesion kinase 1 = Focal adhesion kinase 1 (Homo sapiens, UniProt Q05397); assay: Inhibition of FAK (unknown origin)
Outline: (§1)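 Biochemical (cell-free) assay within a panel of 24 protein kinases. Results reported as IC50 values. Procedure as described in earlier work.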

[1] = biological target: Casein kinase II subunit alpha (Homo sapiens, UniProt P68400); assay: Inhibition of CK2-alpha1 (unknown origin); outline: as §1
[2] = biological target: Serine/threonine-protein kinase B-raf (Homo sapiens, UniProt P15056, V600E); assay: Inhibition of B-RAF V600E mutant (unknown origin); outline: as §1
[3] = biological target: Vascular endothelial growth factor receptor 2 (Homo sapiens, UniProt P35968); assay: Inhibition of VEGFR2 (unknown origin); outline: as §1
[4] = biological target: Proto-oncogene tyrosine-protein kinase Src (Homo sapiens, UniProt P12931); assay: Inhibition of SRC (unknown origin); outline: as §1
Aurora kinase B = Aurora kinase B (Homo sapiens, UniProt Q96GD4); assay: Inhibition of aurora-B (unknown origin); outline: as §1
[5] = biological target: Epidermal growth factor receptor (Homo sapiens, UniProt P00533); assay: Inhibition of EGFR (unknown origin); outline: as §1
[6] = biological target: Cyclin-dependent kinase 2/cyclin A (Homo sapiens, UniProt P24941); assay: Inhibition of CDK2/cyclin-A (unknown origin); type: protein-complex assay; outline: as §1
[7] = biological target: Serine/threonine-protein kinase PLK1 (Homo sapiens, UniProt P53350); assay: Inhibition of PLK1 (unknown origin); outline: as §1
Aurora kinase A = biological target: T1, Aurora kinase A (Homo sapiens, UniProt O14965); assay: Inhibition of aurora-A (unknown origin); outline: as §1
T1 sequence (O14965 whole entry): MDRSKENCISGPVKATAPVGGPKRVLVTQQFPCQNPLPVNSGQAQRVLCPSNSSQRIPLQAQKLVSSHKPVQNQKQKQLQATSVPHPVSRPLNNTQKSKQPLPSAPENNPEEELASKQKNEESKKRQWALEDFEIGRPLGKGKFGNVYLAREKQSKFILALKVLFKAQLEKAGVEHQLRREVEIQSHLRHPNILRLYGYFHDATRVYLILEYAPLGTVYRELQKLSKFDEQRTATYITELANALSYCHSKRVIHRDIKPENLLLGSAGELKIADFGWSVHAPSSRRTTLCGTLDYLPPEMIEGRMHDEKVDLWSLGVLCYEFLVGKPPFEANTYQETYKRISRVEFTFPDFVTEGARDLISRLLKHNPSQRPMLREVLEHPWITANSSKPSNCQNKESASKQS

[8] = biological target: Receptor tyrosine-protein kinase erbB-2 (Homo sapiens, UniProt P04626); assay: Inhibition of ERBB2 (unknown origin); outline: as §1
[9] = biological target: Cyclin-dependent kinase 4/cyclin D1 (Homo sapiens, UniProt P11802); assay: Inhibition of CDK4/cyclin-D1 (unknown origin); type: protein-complex assay; outline: as §1
L5178Y = assay: Cytotoxicity against mouse L5178Y cells assessed as inhibition of cell proliferation by MTT assay; type: functional, cell-based
[10] = biological target: RAC-alpha serine/threonine-protein kinase (Homo sapiens, UniProt P31749); assay: Inhibition of AKT1 (unknown origin); outline: as §1
Angiopoietin-1 receptor = Angiopoietin-1 receptor (Homo sapiens, UniProt Q02763); assay: Inhibition of TIE2 (unknown origin); outline: as §1
[11] = biological target: T2, Serine/threonine-protein kinase PLK4 (Homo sapiens, UniProt O00444); assay: Inhibition of SAK (unknown origin); outline: as §1
T2 sequence (O00444 whole entry): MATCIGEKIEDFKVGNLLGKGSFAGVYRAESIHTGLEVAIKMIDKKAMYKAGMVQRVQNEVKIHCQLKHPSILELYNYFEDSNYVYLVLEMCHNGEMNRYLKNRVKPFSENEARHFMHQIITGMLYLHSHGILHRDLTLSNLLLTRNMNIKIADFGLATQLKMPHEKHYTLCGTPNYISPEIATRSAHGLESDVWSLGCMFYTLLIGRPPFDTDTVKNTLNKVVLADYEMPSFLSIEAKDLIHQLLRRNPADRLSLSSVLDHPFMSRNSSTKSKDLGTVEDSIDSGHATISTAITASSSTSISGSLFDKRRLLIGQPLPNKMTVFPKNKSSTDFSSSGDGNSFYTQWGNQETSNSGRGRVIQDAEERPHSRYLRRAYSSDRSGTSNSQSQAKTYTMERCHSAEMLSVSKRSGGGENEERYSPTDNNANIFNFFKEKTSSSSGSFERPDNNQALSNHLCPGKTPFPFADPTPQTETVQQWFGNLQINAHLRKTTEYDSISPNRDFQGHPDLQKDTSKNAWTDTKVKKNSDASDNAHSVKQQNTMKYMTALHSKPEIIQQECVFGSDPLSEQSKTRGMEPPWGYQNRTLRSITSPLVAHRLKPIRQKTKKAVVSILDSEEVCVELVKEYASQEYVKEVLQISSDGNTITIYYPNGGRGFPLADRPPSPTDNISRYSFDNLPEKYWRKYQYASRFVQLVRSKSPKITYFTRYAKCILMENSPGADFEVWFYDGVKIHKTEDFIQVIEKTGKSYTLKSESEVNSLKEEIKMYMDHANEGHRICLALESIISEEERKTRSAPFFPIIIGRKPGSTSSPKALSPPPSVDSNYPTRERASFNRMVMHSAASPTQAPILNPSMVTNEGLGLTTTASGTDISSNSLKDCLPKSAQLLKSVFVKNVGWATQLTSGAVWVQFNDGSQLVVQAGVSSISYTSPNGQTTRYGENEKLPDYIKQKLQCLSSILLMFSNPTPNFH

[12] = biological target: Insulin-like growth factor 1 receptor (Homo sapiens, UniProt P08069); assay: Inhibition of IGF1R (unknown origin); outline: as §1
[13] = biological target: Mitogen-activated protein kinase kinase kinase 8 (Homo sapiens, UniProt P41279); assay: Inhibition of COT (unknown origin)
Outline: (§2)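 Biochemical (cell-free) assay using a panel of 24 protein kinases. The read-out was the IC50.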

[14] = biological target: T3, NUAK family SNF1-like kinase 1 (Homo sapiens, UniProt O60285); assay: Inhibition of ARK5 (unknown origin); outline: as §1
T3 sequence (O60285 whole entry): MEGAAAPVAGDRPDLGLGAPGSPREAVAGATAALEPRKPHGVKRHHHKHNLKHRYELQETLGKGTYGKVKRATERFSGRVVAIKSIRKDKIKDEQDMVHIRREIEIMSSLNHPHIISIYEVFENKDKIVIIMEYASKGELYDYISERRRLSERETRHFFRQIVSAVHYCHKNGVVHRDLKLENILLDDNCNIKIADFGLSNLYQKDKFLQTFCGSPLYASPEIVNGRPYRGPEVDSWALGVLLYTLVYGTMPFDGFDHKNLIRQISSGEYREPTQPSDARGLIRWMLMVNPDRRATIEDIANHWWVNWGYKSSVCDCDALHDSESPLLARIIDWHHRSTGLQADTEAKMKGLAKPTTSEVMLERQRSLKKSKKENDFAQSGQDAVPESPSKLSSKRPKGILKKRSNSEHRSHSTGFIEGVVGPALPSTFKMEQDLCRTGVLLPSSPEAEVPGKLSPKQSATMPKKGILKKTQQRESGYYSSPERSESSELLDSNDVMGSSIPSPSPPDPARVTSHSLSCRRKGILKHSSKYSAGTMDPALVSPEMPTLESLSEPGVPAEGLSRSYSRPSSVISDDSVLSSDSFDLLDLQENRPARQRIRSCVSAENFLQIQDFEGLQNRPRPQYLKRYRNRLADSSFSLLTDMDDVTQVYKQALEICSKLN

[15] = biological target: Vascular endothelial growth factor receptor 3 (Homo sapiens, UniProt P35916); assay: Inhibition of VEGFR3 (unknown origin); outline: as §1
[16] = biological target: Hepatocyte growth factor receptor (Homo sapiens, UniProt P08581); assay: Inhibition of MET (unknown origin); outline: as §1
[17] = biological target: T4, Receptor-type tyrosine-protein kinase FLT3 (Homo sapiens, UniProt P36888); assay: Inhibition of FLT3 (unknown origin); outline: as §2
T4 sequence (P36888 whole entry): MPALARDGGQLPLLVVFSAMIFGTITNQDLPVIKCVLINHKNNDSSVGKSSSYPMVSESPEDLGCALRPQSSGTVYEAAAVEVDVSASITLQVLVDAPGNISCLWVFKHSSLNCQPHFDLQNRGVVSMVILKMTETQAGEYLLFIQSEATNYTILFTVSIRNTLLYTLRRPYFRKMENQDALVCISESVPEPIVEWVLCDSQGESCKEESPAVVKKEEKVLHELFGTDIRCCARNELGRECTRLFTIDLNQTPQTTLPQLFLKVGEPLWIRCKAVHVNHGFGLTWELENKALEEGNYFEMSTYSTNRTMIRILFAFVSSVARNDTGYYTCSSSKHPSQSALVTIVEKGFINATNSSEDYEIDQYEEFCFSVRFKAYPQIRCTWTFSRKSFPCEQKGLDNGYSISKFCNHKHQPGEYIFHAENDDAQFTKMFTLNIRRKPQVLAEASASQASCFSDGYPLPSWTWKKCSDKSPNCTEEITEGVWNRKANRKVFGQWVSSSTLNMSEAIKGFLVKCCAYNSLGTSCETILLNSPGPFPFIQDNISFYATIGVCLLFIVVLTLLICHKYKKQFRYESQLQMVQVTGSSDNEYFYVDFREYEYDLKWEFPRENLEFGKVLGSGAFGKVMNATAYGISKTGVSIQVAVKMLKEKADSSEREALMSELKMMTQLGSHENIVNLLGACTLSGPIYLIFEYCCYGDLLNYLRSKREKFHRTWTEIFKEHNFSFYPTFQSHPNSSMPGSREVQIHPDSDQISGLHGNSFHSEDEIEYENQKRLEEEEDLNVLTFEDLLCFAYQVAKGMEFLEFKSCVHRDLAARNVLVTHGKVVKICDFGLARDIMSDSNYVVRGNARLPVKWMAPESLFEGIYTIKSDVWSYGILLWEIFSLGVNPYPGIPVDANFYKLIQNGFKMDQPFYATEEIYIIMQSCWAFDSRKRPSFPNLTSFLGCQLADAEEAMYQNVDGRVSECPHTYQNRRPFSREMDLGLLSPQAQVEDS

Insulin receptor = Insulin receptor (Homo sapiens, UniProt P06213); assay: Inhibition of INSR (unknown origin); outline: as §1
Ephrin type-B receptor 4 = Ephrin type-B receptor 4 (Homo sapiens, UniProt P54760); assay: Inhibition of EPHB4 (unknown origin); outline: as §1
[18] = biological target: Platelet-derived growth factor receptor beta (Homo sapiens, UniProt P09619); assay: Inhibition of PDGFR-beta (unknown origin)

Sequence of Epidermal growth factor receptor (P00533 whole entry): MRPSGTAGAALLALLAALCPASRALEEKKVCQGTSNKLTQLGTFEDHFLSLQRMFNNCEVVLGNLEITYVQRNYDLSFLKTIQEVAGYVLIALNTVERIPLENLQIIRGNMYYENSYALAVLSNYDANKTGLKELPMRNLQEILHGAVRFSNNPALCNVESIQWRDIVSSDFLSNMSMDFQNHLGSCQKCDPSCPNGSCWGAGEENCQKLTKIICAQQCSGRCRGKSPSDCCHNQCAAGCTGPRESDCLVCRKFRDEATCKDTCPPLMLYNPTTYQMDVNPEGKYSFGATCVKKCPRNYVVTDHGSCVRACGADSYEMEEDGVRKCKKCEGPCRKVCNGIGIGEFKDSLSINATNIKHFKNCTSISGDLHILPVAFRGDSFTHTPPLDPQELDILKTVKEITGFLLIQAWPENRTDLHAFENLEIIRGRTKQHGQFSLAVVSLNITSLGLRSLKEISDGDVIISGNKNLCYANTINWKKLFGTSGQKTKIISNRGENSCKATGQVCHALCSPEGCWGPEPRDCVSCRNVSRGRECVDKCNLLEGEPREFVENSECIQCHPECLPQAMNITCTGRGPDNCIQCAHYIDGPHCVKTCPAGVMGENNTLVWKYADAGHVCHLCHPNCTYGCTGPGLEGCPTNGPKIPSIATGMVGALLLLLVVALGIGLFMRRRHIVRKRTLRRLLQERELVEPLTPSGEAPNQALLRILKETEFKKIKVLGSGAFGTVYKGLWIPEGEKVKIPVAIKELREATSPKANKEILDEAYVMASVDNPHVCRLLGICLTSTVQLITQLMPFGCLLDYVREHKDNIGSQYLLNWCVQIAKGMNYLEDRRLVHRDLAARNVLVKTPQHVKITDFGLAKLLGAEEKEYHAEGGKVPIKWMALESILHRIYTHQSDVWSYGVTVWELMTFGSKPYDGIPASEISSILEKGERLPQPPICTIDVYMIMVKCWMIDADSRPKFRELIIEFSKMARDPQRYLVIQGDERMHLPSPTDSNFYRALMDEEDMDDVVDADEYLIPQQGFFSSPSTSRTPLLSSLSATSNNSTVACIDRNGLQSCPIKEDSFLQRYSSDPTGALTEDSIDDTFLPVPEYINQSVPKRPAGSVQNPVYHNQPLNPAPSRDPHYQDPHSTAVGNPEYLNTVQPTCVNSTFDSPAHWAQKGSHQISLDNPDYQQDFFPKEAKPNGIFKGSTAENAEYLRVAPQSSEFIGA
Sequence of Mitogen-activated protein kinase kinase kinase 8 (P41279 whole entry): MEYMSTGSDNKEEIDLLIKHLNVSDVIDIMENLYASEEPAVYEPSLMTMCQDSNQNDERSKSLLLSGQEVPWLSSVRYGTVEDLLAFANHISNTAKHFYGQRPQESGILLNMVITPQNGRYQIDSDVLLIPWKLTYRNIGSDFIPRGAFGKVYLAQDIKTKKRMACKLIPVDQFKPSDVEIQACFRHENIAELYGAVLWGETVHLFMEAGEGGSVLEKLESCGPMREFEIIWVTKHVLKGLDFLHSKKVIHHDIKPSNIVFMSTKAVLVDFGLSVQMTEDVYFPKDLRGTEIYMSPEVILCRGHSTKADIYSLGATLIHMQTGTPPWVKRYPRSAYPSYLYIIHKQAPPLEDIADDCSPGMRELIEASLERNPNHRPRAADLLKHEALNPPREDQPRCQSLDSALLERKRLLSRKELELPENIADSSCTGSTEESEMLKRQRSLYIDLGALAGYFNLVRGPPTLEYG
Sequence of Cyclin-dependent kinase 4/cyclin D1 (P11802 whole entry): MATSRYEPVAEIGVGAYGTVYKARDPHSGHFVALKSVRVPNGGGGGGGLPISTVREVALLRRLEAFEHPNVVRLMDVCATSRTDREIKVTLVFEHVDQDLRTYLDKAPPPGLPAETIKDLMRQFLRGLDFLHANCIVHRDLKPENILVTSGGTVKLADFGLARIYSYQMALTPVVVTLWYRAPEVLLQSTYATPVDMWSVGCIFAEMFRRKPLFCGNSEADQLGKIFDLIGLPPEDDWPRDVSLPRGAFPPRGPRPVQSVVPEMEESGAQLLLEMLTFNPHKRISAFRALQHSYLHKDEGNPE
Sequence of Cyclin-dependent kinase 4/cyclin D1 (P24385 whole entry, further chain): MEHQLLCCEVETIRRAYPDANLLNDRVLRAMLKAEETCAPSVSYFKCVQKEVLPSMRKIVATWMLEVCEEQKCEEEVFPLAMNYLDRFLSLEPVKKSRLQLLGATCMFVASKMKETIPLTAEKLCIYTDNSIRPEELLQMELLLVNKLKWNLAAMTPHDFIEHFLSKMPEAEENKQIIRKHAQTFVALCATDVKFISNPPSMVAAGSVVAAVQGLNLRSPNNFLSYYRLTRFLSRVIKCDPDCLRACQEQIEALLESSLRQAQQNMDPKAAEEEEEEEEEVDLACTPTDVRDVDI
Sequence of Aurora kinase B (Q96GD4 whole entry): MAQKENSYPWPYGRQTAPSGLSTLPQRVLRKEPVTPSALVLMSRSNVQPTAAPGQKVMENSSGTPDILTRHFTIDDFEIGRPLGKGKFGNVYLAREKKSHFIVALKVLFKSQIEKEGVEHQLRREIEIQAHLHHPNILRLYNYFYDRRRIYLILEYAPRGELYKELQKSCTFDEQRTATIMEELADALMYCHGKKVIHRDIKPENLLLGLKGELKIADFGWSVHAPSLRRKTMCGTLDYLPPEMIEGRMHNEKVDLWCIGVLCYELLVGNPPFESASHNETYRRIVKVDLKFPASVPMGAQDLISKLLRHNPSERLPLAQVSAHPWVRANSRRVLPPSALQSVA
Sequence of Receptor tyrosine-protein kinase erbB-2 (P04626 whole entry): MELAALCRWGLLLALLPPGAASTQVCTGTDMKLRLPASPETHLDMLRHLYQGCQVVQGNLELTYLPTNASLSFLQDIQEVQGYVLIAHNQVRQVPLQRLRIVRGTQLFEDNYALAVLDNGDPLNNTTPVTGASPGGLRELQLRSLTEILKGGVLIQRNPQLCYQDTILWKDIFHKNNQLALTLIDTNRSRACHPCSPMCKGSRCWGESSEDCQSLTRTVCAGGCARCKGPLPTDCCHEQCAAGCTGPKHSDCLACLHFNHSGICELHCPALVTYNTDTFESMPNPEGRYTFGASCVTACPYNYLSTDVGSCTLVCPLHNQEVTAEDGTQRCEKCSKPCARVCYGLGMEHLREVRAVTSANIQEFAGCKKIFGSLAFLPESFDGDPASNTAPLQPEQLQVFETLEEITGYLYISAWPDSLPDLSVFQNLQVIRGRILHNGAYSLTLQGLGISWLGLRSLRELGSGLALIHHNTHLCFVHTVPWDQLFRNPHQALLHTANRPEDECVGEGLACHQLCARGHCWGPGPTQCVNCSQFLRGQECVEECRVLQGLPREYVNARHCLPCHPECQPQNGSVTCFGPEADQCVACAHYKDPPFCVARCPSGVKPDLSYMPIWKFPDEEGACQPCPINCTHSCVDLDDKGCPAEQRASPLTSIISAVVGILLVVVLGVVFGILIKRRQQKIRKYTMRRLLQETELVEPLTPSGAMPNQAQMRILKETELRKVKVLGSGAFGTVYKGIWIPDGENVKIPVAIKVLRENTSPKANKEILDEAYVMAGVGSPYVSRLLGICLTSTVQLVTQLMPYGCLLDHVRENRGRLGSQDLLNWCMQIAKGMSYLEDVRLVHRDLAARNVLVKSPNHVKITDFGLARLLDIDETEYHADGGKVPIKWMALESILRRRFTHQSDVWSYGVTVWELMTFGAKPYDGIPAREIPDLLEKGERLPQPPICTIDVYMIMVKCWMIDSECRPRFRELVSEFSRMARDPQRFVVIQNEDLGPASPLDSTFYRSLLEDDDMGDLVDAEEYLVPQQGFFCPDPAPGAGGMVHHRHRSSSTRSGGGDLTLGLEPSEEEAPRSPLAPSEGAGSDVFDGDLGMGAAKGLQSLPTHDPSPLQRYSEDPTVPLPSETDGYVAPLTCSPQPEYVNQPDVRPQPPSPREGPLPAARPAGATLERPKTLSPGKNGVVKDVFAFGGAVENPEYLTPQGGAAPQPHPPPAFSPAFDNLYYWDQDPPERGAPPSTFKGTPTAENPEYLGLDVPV
Sequence of Focal adhesion kinase 1 (Q05397 whole entry): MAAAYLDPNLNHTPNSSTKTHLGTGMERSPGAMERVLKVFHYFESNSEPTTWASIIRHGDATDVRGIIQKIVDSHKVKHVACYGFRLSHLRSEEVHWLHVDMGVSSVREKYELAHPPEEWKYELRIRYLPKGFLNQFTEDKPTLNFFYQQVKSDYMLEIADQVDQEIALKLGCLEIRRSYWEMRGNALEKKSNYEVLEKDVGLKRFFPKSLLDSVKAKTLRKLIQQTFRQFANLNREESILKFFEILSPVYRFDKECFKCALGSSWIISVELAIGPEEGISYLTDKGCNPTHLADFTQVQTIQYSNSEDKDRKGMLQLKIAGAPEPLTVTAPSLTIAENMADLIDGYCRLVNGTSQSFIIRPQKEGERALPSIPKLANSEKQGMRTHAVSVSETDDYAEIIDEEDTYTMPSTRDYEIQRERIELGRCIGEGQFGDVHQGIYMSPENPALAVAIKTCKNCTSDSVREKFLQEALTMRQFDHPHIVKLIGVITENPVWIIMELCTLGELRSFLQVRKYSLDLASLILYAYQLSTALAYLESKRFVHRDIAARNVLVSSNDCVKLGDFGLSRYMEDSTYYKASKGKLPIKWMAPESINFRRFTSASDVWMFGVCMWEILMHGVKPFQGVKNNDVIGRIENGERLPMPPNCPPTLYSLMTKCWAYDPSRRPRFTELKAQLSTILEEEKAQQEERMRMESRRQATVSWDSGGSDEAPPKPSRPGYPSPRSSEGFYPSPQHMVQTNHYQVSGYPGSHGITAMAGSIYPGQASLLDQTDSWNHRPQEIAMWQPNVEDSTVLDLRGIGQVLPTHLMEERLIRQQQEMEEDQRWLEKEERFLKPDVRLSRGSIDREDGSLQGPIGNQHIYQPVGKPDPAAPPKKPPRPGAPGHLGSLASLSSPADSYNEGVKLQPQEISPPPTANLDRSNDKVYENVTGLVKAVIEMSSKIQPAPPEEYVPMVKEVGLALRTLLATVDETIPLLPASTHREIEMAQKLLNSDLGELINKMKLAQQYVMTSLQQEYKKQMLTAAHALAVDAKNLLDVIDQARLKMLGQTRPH

| SMILES | IC50 (Focal adhesion kinase 1) | IC50 [2] | IC50 [3] | IC50 [4] | IC50 (Aurora kinase B) | IC50 [5] | IC50 [6] | IC50 [7] | IC50 (Aurora kinase A) | IC50 [8] | IC50 [9] | inhibition (L5178Y) | IC50 (Angiopoietin-1 receptor) | IC50 [11] | IC50 [12] | IC50 [13] | IC50 [14] | IC50 [15] | IC50 [16] | IC50 [17] | further results |
| --- | --- | --- | --- | --- | --- | --- | --- | --- | --- | --- | --- | --- | --- | --- | --- | --- | --- | --- | --- | --- | --- |
| O=C(NCCc1ccc(O)c(Br)c1)/C(Cc1cc(Br)c(O)c(-c2cc(C/C(=N/O)C(=O)NCCc3ccc(O)c(Br)c3)cc(Br)c2O)c1)=N\O [BASTADIN 3] | 2100 nM | 2700 nM | 1200 nM | 1900 nM | 500 nM | 1300 nM | 1600 nM | 3900 nM | 100 nM | 2100 nM | 1500 nM | inactive | 800 nM | 4100 nM | 2300 nM | 1600 nM | 1800 nM | 2800 nM | 1100 nM | 2400 nM | IC50 [1]: 4100 nM; IC50 [10]: 1900 nM; IC50 (Insulin receptor): 2900 nM |
| O=C(NCCc1ccc(O)c(Br)c1)/C(Cc1cc(Br)c(O)c(Oc2ccc(CCNC(=O)/C(Cc3cc(Br)c(O)c(-c4cc(C/C(=N\O)C(=O)NCCc5ccc(O)c(Br)c5)cc(Br)c4O)c3)=N/O)cc2Br)c1)=N/O [SESQUIBASTADIN 1] | 3500 nM | 1700 nM | 600 nM | 700 nM | 2300 nM | 600 nM | 6500 nM | 6400 nM | 2600 nM | 2100 nM | 1400 nM | inactive | 600 nM | 700 nM | 1000 nM | 1300 nM | 1700 nM | 1600 nM | 800 nM | 1400 nM | IC50 (Ephrin type-B receptor 4): 3400 nM; IC50 [18]: 4000 nM; IC50 (Insulin receptor): 1400 nM |
| O=C1NCCc2cc(Br)c(O)c(c2)Oc2c(Br)cc(cc2Br)CCNC(=O)/C(=N/O)Cc2cc(Br)c(O)c(c2)Oc2c(Br)cc(cc2Br)C/C1=N\O [BASTADIN 6] | – | – | – | – | 2900 nM | 2000 nM | – | – | 1700 nM | 7000 nM | 3600 nM | – | – | – | – | 4800 nM | – | – | – | 5300 nM | IC50 (L5178Y): 1500 nM |
